Assay results taken from ChEMBL document CHEMBL1124947, “Cationic antiprotozoal drugs. Trypanocidal activity of 2-(4'-formylphenyl)imidazo[1,2-a]pyridinium guanylhydrazones and related derivatives of quaternary heteroaromatic compounds” (J Med Chem, 1990).

Legend:
Assay type in all cases: functional
Mus musculus [1] = assay: Trypanocidal Activity at I.C.E. value 0.46 when administered subcutaneously.
Outline: (§1)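 Blood-stage T. rhodesiense infection came from a standard inoculum lethal to all untreated mice. Drug was given by subcutaneous injection to groups of five mice. Survival beyond 30 days counted as cure. […] Sub-curative doses scored 0, and data were normalized at each dose.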

Mus musculus [2] = assay: Trypanocidal Activity at I.C.E. value 0.58 when administered subcutaneously.
Outline: (§2)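 Mice, in groups of five per dose, were given a standard inoculum of blood-stage T. rhodesiense that is lethal to all untreated controls, then dosed subcutaneously. Usually 11 dose levels were used (2^n × 0.42 mg/kg).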

Mus musculus [3] = assay: Trypanocidal Activity at I.C.E. value 0.18 when administered subcutaneously.
[4] = test system: Trypanosoma brucei rhodesiense; assay: In Vitro measurement of inhibition of thymidine uptake in cell culture of Trypanosoma rhodesiense; conditions: read-out: ID50 (the source's name)
Outline: (§3)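 Parasites harvested from infected rats and incubated 3 h across a drug concentration series, usually 0.1–100 µg/mL. Incorporation of radiolabeled thymidine measured. ID50 is the concentration (µg/mL) producing 50% inhibition.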

[5] = test system: Trypanosoma brucei rhodesiense; assay: In Vitro measurement of inhibition of leucine uptake in cell culture of Trypanosoma rhodesiense; conditions: read-out: ID50 (the source's name)
Outline: (§4)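 Trypanosomes harvested from infected rats, cultured 3 h with several concentrations of drug, usually 0.1–100 µg/mL. Radiolabeled L-leucine uptake measured. ID50 is the concentration in µg/mL giving 50% inhibition of incorporation.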

Mus musculus [6] = assay: Trypanocidal Activity at I.C.E. value 0.26 when administered subcutaneously.; outline: as §1
Mus musculus [7] = assay: Trypanocidal Activity at I.C.E. value 0.35 when administered perorally.
Mus musculus [8] = assay: Trypanocidal Activity at I.C.E. value 0.67 when administered subcutaneously.; outline: as §2
Mus musculus [9] = assay: Trypanocidal Activity at I.C.E. value 0.64 when administered subcutaneously.; outline: as §2
Mus musculus [10] = assay: Trypanocidal Activity at I.C.E. value 0.61 when administered perorally.
Mus musculus [11] = assay: Trypanocidal Activity at I.C.E. value 0.48 when administered perorally.
Mus musculus [12] = assay: Trypanocidal Activity at I.C.E. value 0.17 when administered subcutaneously.
Mus musculus [13] = assay: Trypanocidal Activity at I.C.E. value 0.24 when administered perorally.
Mus musculus [14] = assay: Trypanocidal Activity at I.C.E. value 0.23 when administered subcutaneously.; outline: as §1
Mus musculus [15] = assay: Trypanocidal Activity at I.C.E. value 0.21 when administered subcutaneously.
Mus musculus [16] = assay: Trypanocidal Activity at I.C.E. value 0.10 when administered perorally.
[17] = test system: Trypanosoma brucei rhodesiense; assay: In Vitro measurement of inhibition of thymidine uptake in cell culture of Trypanosoma rhodesiense.; conditions: read-out: ID50 (the source's name); outline: as §3
Mus musculus [18] = assay: Trypanocidal Activity at I.C.E. value 0.39 when administered subcutaneously.; outline: as §1
[19] = test system: Trypanosoma brucei rhodesiense; assay: In Vitro measurement of inhibition of Leucine uptake in cell culture of Trypanosoma rhodesiense.; conditions: read-out: ID50 (the source's name); outline: as §4
Mus musculus [20] = assay: Trypanocidal Activity at I.C.E. value 0.37 when administered subcutaneously.; outline: as §1
Mus musculus [21] = assay: Trypanocidal Activity at I.C.E. value 0.69 when administered subcutaneously.; outline: as §2
Mus musculus [22] = assay: Trypanocidal Activity at I.C.E. value 0.33 when administered subcutaneously.; outline: as §1
Mus musculus [23] = assay: Trypanocidal Activity at I.C.E. value 0.30 when administered subcutaneously.; outline: as §1
Mus musculus [24] = assay: Trypanocidal Activity at I.C.E. value 0.27 when administered subcutaneously.; outline: as §1

Q: Which CD50 (Mus musculus [1]) does the source give for `Br.CC(NC(=N)N/N=C/c1ccc(-c2cn3ccccc3[n+]2C)cc1)c1ccco1.[Br-]` (centres undefined) here?
A: 1.6 mg/kg

Q: With `C/N=C(\NC)N/N=C/c1ccc(-c2cn3ccccc3[n+]2C)cc1.I.[I-]` as the compound, how does the CD50 (Mus musculus [2]) read?
A: 0.2 mg/kg

Q: For `C[n+]1c(-c2ccc(/C=N/Nc3ccccn3)cc2)cn2ccccc21.Cc1ccc(S(=O)(=O)[O-])cc1`, which CD50 (Mus musculus [3]) is on record?
A: 212 mg/kg

Q: How did the IC50 [4] turn out when `C[n+]1c(COc2ccc(C(=N)N)cc2)cn2ccccc21.Cl.[Cl-]` was run?
A: 0.7 mg/L

Q: What about the IC50 [5] of the same compound?
A: 12 mg/L

Q: And the CD50 (Mus musculus [6])?
A: 3.3 mg/kg

Q: Which results are given for `Br.CCNC(=N)N/N=C/c1ccc(-c2cn3cc(C)ccc3[n+]2C)cc1.[Br-]`?
A: CD50 (Mus musculus [7]): 26 mg/kg; CD50 (Mus musculus [8]): 0.4 mg/kg

Q: How did the CD50 (Mus musculus [1]) turn out when `Br.CC/N=C(\NCC)N/N=C/c1ccc(/C=C/c2n(C)cc[n+]2C)cc1.[Br-]` was run?
A: 1.6 mg/kg

Q: With `Br.Cn1cc[n+](C)c1/C=C/c1ccc(/C=N/NC2=NCCN2)cc1.[Br-]` as the compound, how does the CD50 (Mus musculus [9]) read?
A: 1.6 mg/kg

Q: For `Br.C[n+]1c(-c2ccc(/C=N/NC3=NCCCN3)cc2)cn2ccccc21.[Br-]`, which CD50 (Mus musculus [8]) is on record?
A: 0.1 mg/kg

Q: And the CD50 (Mus musculus [10])?
A: 6.6 mg/kg

Q: With `Br.CN(C)C(=N)N/N=C/c1ccc(OCc2cn3ccccc3[n+]2C)cc1.[Br-]` as the compound, how does the CD50 (Mus musculus [6]) read?
A: 3.3 mg/kg

Q: With `Br.CC[S+]([O-])c1ccc2n(c1)cc(-c1ccc(/C=N/NC(=N)N)cc1)[n+]2C.[Br-]` (centres undefined) as the compound, how does the CD50 (Mus musculus [9]) read?
A: 1.6 mg/kg

Q: How did the CD50 (Mus musculus [8]) turn out when `Br.Cn1c(COc2ccc(/C=N/NC(=N)N)cc2)[n+](C)c2ccccc21.[Br-]` was run?
A: 0.4 mg/kg

Q: What about the IC50 [4] of the same compound?
A: 1.9 mg/L

Q: What about the IC50 [5] of the same compound?
A: 6.1 mg/L

Q: What about the CD50 (Mus musculus [11]) of the same compound?
A: 13 mg/kg

Q: What does the source list for `CC(=O)Nc1ccc(-c2cn3ccccc3[n+]2C)cc1.[I-]`?
A: CD50 (Mus musculus [12]): 212 mg/kg; IC50 [4]: > 10 mg/L; CD50 (Mus musculus [13]): 106 mg/kg; IC50 [5]: > 10 mg/L

Q: How did the CD50 (Mus musculus [14]) turn out when `Cc1ccc(S(=O)(=O)O)cc1.Cc1ccc(S(=O)(=O)[O-])cc1.Cn1cc[n+](C)c1COc1ccc(/C=N/NC(=N)N2CCCC2)cc1` was run?
A: 6.6 mg/kg

Q: With `Br.CN1CCN(C(=N)N/N=C/c2ccc(-c3cn4ccccc4[n+]3C)cc2)CC1.[Br-]` as the compound, how does the CD50 (Mus musculus [15]) read?
A: 3.3 mg/kg

Q: Which CD50 (Mus musculus [15]) does the source give for `C[n+]1c(-c2ccc(C(=N)N)cc2)cn2ccccc21.Cl.[Cl-]` here?
A: 26 mg/kg

Q: How did the CD50 (Mus musculus [3]) turn out when `Br.CCNC(=N)N/N=C/c1ccc(OCc2cccc[n+]2C)cc1.[Br-]` was run?
A: 6.6 mg/kg

Q: What about the CD50 (Mus musculus [16]) of the same compound?
A: 212 mg/kg

Q: What does the source list for `Cc1ccc(S(=O)(=O)O)cc1.Cc1ccc(S(=O)(=O)[O-])cc1.Cc1ccc2n(c1)cc(-c1ccc(/C=N/NC(=N)N3CCSC3)cc1)[n+]2C`?
A: IC50 [17]: > 10 mg/L; CD50 (Mus musculus [18]): 6.6 mg/kg; IC50 [19]: 0.5 mg/L

Q: `Br.Cc1ccc2n(c1)cc(-c1ccc(/C=N/NC(=N)NN3CCOCC3)cc1)[n+]2C.[Br-]` was tested. Which CD50 (Mus musculus [20]) did it give?
A: 3.3 mg/kg

Q: How did the CD50 (Mus musculus [21]) turn out when `Br.Cc1ccc2n(c1)cc(/C=C/c1ccc(/C=N/NC(=N)NO)cc1)[n+]2C.[Br-]` was run?
A: 3.3 mg/kg

Q: How did the IC50 [4] turn out when `Br.CNC(=N)N/N=C/c1ccc(-c2c([N+](=O)[O-])n3ccccc3[n+]2C)cc1.[Br-]` was run?
A: 5.4 mg/L

Q: And the CD50 (Mus musculus [22])?
A: 0.4 mg/kg

Q: What about the IC50 [5] of the same compound?
A: 3.4 mg/L

Q: For `Br.Cc1cccc2n1cc(COc1ccc(/C=N/NC3=NCCN3)cc1)[n+]2C.[Br-]`, which CD50 (Mus musculus [9]) is on record?
A: 0.8 mg/kg

Q: For `Br.CC/N=C(\NCC)N/N=C/c1ccc(OCc2n(C)cc[n+]2C)cc1.[Br-]`, which CD50 (Mus musculus [23]) is on record?
A: 13 mg/kg

Q: `Br.CCSc1ccc2n(c1)cc(-c1ccc(/C=N/NC3=NCCN3)cc1)[n+]2C.[Br-]` was tested. Which CD50 (Mus musculus [21]) did it give?
A: 3.3 mg/kg

Q: `C[n+]1ccc(COc2ccc(/C=N/NC(=O)c3ccc(N)cc3)cc2)cc1.Cc1ccc(S(=O)(=O)[O-])cc1` was tested. Which CD50 (Mus musculus [24]) did it give?
A: 26 mg/kg

Q: What does the source list for `C[n+]1c(COc2ccc(/C=N/Nc3ccccn3)cc2)cn2ccccc21.Cc1ccc(S(=O)(=O)[O-])cc1`?
A: IC50 [4]: 7.9 mg/L; CD50 (Mus musculus [14]): 53 mg/kg; IC50 [5]: 10.1 mg/L

Q: How did the CD50 (Mus musculus [20]) turn out when `Br.Cn1cc[n+](C)c1COc1ccc(/C=N/NC2=NCCN2)cc1.[Br-]` was run?
A: 3.3 mg/kg

Q: For `Br.C/N=C(/NC)N/N=C/c1ccc(-c2cn3ccc(C)cc3[n+]2C)cc1.[Br-]`, which CD50 (Mus musculus [2]) is on record?
A: 0.4 mg/kg
